Screening results deposited in PubChem by Johns Hopkins Ion Channel Center.
TRPC4 act: opens the mouse TRPC4 cation channel. 310,000 tested, 0.49% active. HEK293 TRPC4beta/mu-opioid, Fluo4 calcium fluorescence; stronger effect = higher value. B-score at 10 µM. Q9QUQ5;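 active means B-score above 5 SD of library B-scores, and initial fluorescence ratio not above library mean plus 5 SD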;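 further: positive B-score marks a calcium rise read as TRPC4 activation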
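system = HEK293 cells stably co-expressing mouse TRPC4beta and mu-opioid receptor | schedule = Fluo4 dye loading 45 min at room temperature, 110 s recording | measure = B-scored integrated calcium fluorescence ratio | signal = Fluo4 calcium-sensitive dye fluorescence, kinetic, 1 Hz baseline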
TRPC6 inhibitor: mouse TRPC6 channel inhibition | Q61143 | HEK293-TRPC6, membrane potential dye, ACh-evoked depolarization; stronger effect = lower value | B-score at 10 µM | 310,000 tested, 1.1% active | AID 2553;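 active means B-score under library mean minus 3 SD, initial fluorescence not abnormally high, positive integrated signal ratio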;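 further: B-score derived from integrated fluorescence ratio over the kinetic read; more negative B-score means stronger inhibition of depolarization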
Target sequence (Q61143 whole entry, looked up): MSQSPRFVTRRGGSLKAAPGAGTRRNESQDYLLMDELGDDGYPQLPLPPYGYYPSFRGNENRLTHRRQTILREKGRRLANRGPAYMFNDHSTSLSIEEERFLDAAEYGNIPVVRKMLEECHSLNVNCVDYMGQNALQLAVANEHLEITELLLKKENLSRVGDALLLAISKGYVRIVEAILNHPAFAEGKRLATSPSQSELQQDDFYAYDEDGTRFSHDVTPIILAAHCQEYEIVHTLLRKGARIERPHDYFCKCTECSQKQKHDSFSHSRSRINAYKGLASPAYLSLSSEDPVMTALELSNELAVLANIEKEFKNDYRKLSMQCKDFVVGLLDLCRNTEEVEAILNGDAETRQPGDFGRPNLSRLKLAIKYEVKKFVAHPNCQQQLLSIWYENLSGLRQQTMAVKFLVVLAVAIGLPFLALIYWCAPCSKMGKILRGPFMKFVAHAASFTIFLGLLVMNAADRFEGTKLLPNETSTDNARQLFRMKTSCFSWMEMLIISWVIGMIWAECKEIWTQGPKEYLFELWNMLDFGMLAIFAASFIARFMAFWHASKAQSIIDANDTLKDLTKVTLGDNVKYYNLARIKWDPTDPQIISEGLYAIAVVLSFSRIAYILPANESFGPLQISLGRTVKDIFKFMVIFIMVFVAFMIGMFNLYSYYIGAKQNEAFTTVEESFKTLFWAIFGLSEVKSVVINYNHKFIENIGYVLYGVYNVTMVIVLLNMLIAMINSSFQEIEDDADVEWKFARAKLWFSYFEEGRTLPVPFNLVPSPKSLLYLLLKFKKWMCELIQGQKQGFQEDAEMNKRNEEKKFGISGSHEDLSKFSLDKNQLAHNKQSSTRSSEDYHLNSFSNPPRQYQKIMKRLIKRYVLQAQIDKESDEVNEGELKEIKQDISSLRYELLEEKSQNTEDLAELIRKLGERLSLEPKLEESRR
TRPC6 activator: activates the mouse TRPC6 cation channel; Q61143; HEK293-TRPC6 membrane potential dye fluorescence; stronger effect = higher value; B-score at 10 µM; 310,000 tested, 0.13% active;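 active means B-score of the integrated fluorescence ratio above library mean plus 3 SD, and starting fluorescence ratio within library mean plus 5 SD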;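 further: higher score means more depolarization so channel activation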
TRPC4 PAM: TRPC4 (mouse) allosteric potentiation; HEK293 TRPC4beta/mu-opioid, DAMGO EC20, Fluo-4 Ca2+ flux; stronger effect = higher value; B-score at 10 µM; 310,000 tested, 0.42% active; AID 2227;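 active means B-score of calcium response area above 5 SD of library B-scores, with initial fluorescence ratio within 5 SD of library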
TRPC4 inh: blocks the mouse TRPC4 cation channel. Q9QUQ5. HEK293 TRPC4beta/mu-opioid, DAMGO-evoked Fluo4 calcium flux; stronger effect = lower value. B-score at 10 µM. 300,000 tested, 0.39% active. AID 2247;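 active means B-score over 3 SD under the library average, no early fluorescence shift, positive overall ratio signal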
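Material: HEK293 cells with stable TRPC4beta plus mu-opioid receptor expression; probe or stimulus: DAMGO in two steps, submaximal then maximal; technique: Fluo4 calcium fluorescence by kinetic imaging, 5 s 1 Hz baseline; measure: integrated fluorescence ratio relative to baseline, converted to per-well B score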
Large screens that a line does not name were inactive. This is a sample that favours compounds with a hit; in the whole collection about 2.3% have one here.

CCCCn1c(N)c(N(Cc2ccccc2OC)C(=O)COc2ccc(C)cc2)c(=O)[nH]c1=O	none
CCOc1nc(NC2CCCC2)nc(N2CCC(C)CC2)n1	none
O=c1oc2ccccc2c2c1ncn2CCN1CCOCC1	none
Cc1cccc(C(=O)NCCN(C)C)c1	TRPC4 act 73
CN(C)C(CNC(=S)Nc1ccccc1)c1cccnc1 (stereo not drawn)	TRPC4 act 75
COc1ccc(S(=O)(=O)N2CCCCCC2)cc1C(=O)N(C)Cc1ccc(Cl)cc1Cl	TRPC4 PAM 26
Cc1ccccc1/C=N/Nc1nc2ccccc2[nH]1	none
CCN(CC(=O)Nc1c(F)cccc1F)C(=O)Cc1ccc2c(c1)CCC2	none
O=[N+]([O-])c1ccc(O)c(C2=NNC(c3ccccc3F)C2)c1 (stereo not drawn)	TRPC4 act 101, TRPC4 inh -6
COc1cc2nc(N(CCCN(C)C)C(=O)c3ccc(S(=O)(=O)N4CCc5ccccc54)cc3)sc2cc1OC	none
COc1ccc(C(=O)NC2CCN(S(=O)(=O)c3ccc(C)cc3)CC2)cc1	none
CCOc1cccc2sc(N(CCN(CC)CC)C(=O)c3cccc(N4C(=O)CCC4=O)c3)nc12	none
Cc1nn(C)c(C)c1Sc1ccc(Br)cc1	TRPC4 inh -6
COc1cc(CN2CCCC(C(=O)c3ccccc3SC)C2)cc(OC)c1 (stereo not drawn)	TRPC4 inh -6
NC(CCCCc1ccccc1)c1cccc2ccccc12 (stereo not drawn)	TRPC6 inhibitor -7.9
CCOP(=O)(OCC)c1nc(-c2cccc3ccccc23)oc1NCc1ccccc1	none
CN(C)CCCN(C(=O)c1ccc(S(=O)(=O)N(C)Cc2ccccc2)cc1)c1nc2cc3c(cc2s1)OCO3	TRPC4 act 48
CC(=O)c1ccc(N2CCN(CC(O)COC(c3ccccc3)c3ccccc3)CC2)cc1 (stereo not drawn)	TRPC4 PAM 11
CC(Oc1ccc(Br)cc1)C(=O)NNC(=O)CCN1CCN(c2ccccc2)CC1 (stereo not drawn)	none
COc1ccc(/C=C(/C(=O)c2ccc(Cl)cc2Cl)n2cncn2)cc1	none
CC(=O)Nc1ccc(C2(c3ccc(NC(C)=O)cc3)C(=O)Nc3ccccc32)cc1	TRPC4 act 58, TRPC4 inh -7
Cc1ccc(/C=N\NC(=O)C2COc3cc4ccccc4cc3O2)o1 (stereo not drawn)	TRPC4 act 112
CCOC(=O)c1cc2c(=O)n3ccccc3nc2n(CCCOC)c1=NC(=O)c1cccnc1	none
C=CCNCCCOc1ccc(Cl)cc1Br	TRPC4 PAM 16
Nc1ccc(C(=O)N/N=C2\CCCc3c2[nH]c2ccccc32)cc1	none
Cc1cc(-c2sccc2C)nc(-n2cccc2)n1	TRPC4 inh -6
CC(C)[C@H](NC(=O)N1c2ccccc2NC(=O)[C@@H]1C(C)C)C(=O)N[C@H](Cc1ccccc1)C(=O)O	none
CCOC(=O)C1(Cc2cccc(F)c2)CCN(Cc2cnn(CC)c2C)CC1	TRPC4 act 143
Cc1c(C(=O)OCCOc2ccc(Br)cc2)sc(=S)n1C	TRPC4 PAM 11
Cc1ccccc1OCC(=O)Nc1ccccc1NC(=O)c1ccco1	none
COC(=O)c1ccc(CSc2nc3ccccc3c(=O)n2CC(C)C)o1	TRPC4 inh -7
O=C(O)c1ccc(Cl)cc1Nc1nc2cc(Cl)ccc2o1	TRPC4 inh -6
COc1cc(/C=N/NC(=O)Nc2ccccc2)ccc1OC(C)=O	none
CCOC(=O)c1c(CN2CCN(C)CC2)n(-c2ccccc2)c2cc(Br)c(O)cc12	none
C=CCc1ccccc1OCC(O)CN1CCOCC1 (stereo not drawn)	none
Cn1nnnc1SCCNCc1ccccc1OCc1ccc(Cl)cc1	TRPC4 inh -7
O=C(O)/C=C\C(=O)Nc1ccc(N2CCN(c3ccc(Cl)c(Cl)c3)CC2)cc1	TRPC4 inh -6
O=C(CCNC(=O)Cn1ccc2ccccc2c1=O)NCCN1CCN(c2cccc(Cl)c2)CC1	TRPC4 inh -6
O=C(c1cccs1)N1CCCC(c2nc3c(nnn3Cc3ccccc3)c(=O)[nH]2)C1 (stereo not drawn)	none
COc1ccc(C(=O)Nc2ccccc2N2CCN(C(=O)c3ccccc3)CC2)cc1Br	TRPC4 inh -6
CCN1CCN(c2ccc(S(=O)(=O)N3CCCCC3)cc2NC(=O)COc2ccccc2)CC1	TRPC4 act 125
Fc1ccccc1Oc1nc(-c2ccncc2)nc2ccccc12	none
CN1CCC(=C2c3ccccc3CC(=O)c3sccc32)CC1	none
Cc1nc2cc(-c3sccc3-n3cccc3)nn2c(C)c1C	none
Cc1cccc(-n2cnc3c(sc4nc(N5CCOCC5)c5c(c43)CCCC5)c2=O)c1	none
Cc1c(C(=O)NC(=S)Nc2ccccc2N2CCCC2)cccc1[N+](=O)[O-]	TRPC4 PAM 13
COc1ccc(OCCNC(=O)C(c2ccccc2)c2ccccc2)cc1	none
CN(Cc1ccccc1)CC1CCCN(CCc2ccccc2F)C1 (stereo not drawn)	none
O=C(NCCO)C(=O)NCC1CCCN1S(=O)(=O)c1cccs1 (stereo not drawn)	none
O=c1c2cc(Cl)ccc2nc(-c2ccc(Cl)c(Cl)c2)n1O	TRPC4 act 237
CN(C)S(=O)(=O)c1cccc(NC(=O)CN2C(=O)NC3(CCc4ccccc4C3)C2=O)c1 (stereo not drawn)	none
CCOC(=O)C1(CCOc2ccccc2)CCN(Cc2cnc(C)s2)CC1	TRPC4 act 115
COc1ccc(CCN(C)C(=O)C2CCN(C(=O)Nc3ccccc3)CC2)cc1OC	none
COc1cccc(C(CNC(=O)C(c2ccccc2)c2ccccc2)N(C)C)c1 (stereo not drawn)	TRPC4 inh -6
CCCCCc1cc(=O)oc2c(C(CCN(CC)CC)c3ccc(N(C)C)cc3)c(OC)cc(OC)c12 (stereo not drawn)	TRPC4 PAM 11
CCCCc1cc(O)c(CCCC)c(O)c1	TRPC4 act 65, TRPC4 PAM 11
CC1(c2ccc(OC(F)F)cc2)NC(=O)N(CC(=O)Nc2ccc3c(c2)OCO3)C1=O (stereo not drawn)	TRPC4 act 89, TRPC4 PAM 12
CC1CCC(C(=O)NC(C(=O)NCCCN2CCOCC2)C(C)C)CC1 (stereo not drawn)	none
Cc1ccccc1OCC(=O)NNC(=S)NC(=O)c1ccco1	TRPC4 act 88
O=C(OCC1CCNCC1)c1ccc2c(c1)OCO2	TRPC4 act 62
O=C(OCC(=O)N1CCc2ccccc2C1)c1cccc([N+](=O)[O-])c1	TRPC4 inh -6
CCC(C(=O)NC1CCCC1)N(C(=O)Cn1nnc(-c2ccc(C)o2)n1)c1ccc(F)cc1 (stereo not drawn)	none
